# Measurements from different studies.
# Lines come from different studies, so protocols differ.
# Effect on: cell growth or viability
SMILES,cell line,test,setting,IC50
COc1cc(Cn2nc(-c3ccc(CO)o3)c3ccccc32)ccn1,RBE,ATP luminescence,,0.38 µM
Cc1cccc(C)c1NC(=S)N/N=C/c1ccc(N2CCC(O)CC2)cc1,BEAS-2B,MTT,24 h,12.7 µM
Nc1nc2cc(CC[C@H]3C[C@@H](n4ccc5c(N)ncnc54)[C@H](O)[C@@H]3O)ccc2cc1Br,MDA-MB-435S,CCK-8,72 h,> 100 µM
CC(C)CNC(=S)N/N=C/c1ccc(N2CCC(O)CC2)cc1,BEAS-2B,MTT,24 h,10.8 µM
FC(F)(F)c1ccc(-c2noc(-c3nn(Cc4ccc(Cl)cc4Cl)c4ccccc34)n2)cc1,human Fibroblast,,48 h,130 µM
COc1cccc2c1C(=O)c1c(O)c3c(c(O)c1C2=O)C[C@@](O)(C(=O)CO)C[C@@H]3O[C@H]1C[C@H](N)[C@H](O)[C@H](C)O1,BEAS-2B,MTT,48 h,4.08 µM
c1ccc(Cc2nnc(-c3nn(Cc4ccccc4)c4ccccc34)o2)cc1,human Fibroblast,,48 h,635 µM
C/C(=N\CCNCC/N=C(\C)c1c(O)c2ccccc2oc1=O)c1c(O)c2ccccc2oc1=O,BEAS-2B,MTT,48 h,13.3 µM
OC1CCN(c2ccc(/C=N/NC(=S)Nc3ccc(Br)cc3)cc2)CC1,BEAS-2B,MTT,24 h,19.8 µM
OCn1ccnc1,BEAS-2B,MTT,24 h,> 800 µM
CC(=O)ON=C1C=CC(=C(C#N)c2ccccc2)C=C1,human Fibroblast,MTT,48 h,20.3 µg/mL
Cc1nc2ccc(-c3ccc(OCc4ccccc4)c(F)c3)cc2c(O)c1C(=O)O,MDA-MB-468,MTT,48 h,≥ 100 µM
COc1cccc(Cn2nc(-c3ccc(CO)o3)c3ccccc32)c1,RBE,ATP luminescence,,0.468 µM
C/C(=N\C(=N)/N=C(\C)c1c(O)c2ccccc2oc1=O)c1c(O)c2ccccc2oc1=O,BEAS-2B,MTT,48 h,44.5 µM
OC1CCN(c2ccc(/C=N/NC(=S)NCc3ccc(Cl)cc3)cc2)CC1,BEAS-2B,MTT,24 h,13.4 µM
OCc1ccc(-c2nn(-c3ccccc3)c3ccccc23)o1,RBE,ATP luminescence,,4.27 µM
CN1CCC(NC2CCc3[nH]c4c(C(N)=O)ccc(-c5ccccc5Cl)c4c3C2)CC1 (centres unmarked),SGC-7901,,96 h,0.0172 µM
CC(c1ccccc1)n1nc(-c2ccc(CO)o2)c2ccccc21 (centres unmarked),RBE,ATP luminescence,,4.17 µM
CCOC(=O)c1c(C)nc2ccc(-c3cccc(F)c3)cc2c1O,MDA-MB-468,MTT,48 h,4 µM
Cc1nnc(-c2nn(Cc3ccc(Cl)cc3Cl)c3ccccc23)o1,human Fibroblast,,48 h,97.5 µM
C/C(=N\N=C(/C)c1c(O)c2ccccc2oc1=O)c1c(O)c2ccccc2oc1=O,BEAS-2B,MTT,48 h,29.6 µM
Cc1ccc(Cn2nc(-c3ccc(CO)o3)c3ccccc32)cc1,RBE,ATP luminescence,,1.7 µM
Cc1nc2ccc(-c3ccc(F)cc3)cc2c(O)c1C(=O)O,MDA-MB-468,MTT,48 h,≥ 100 µM
CNC(=O)c1cc(Oc2ccc(NC(=O)Nc3ccc(Cl)c(C(F)(F)F)c3)cc2)ccn1,BEAS-2B,MTT,24 h,15.8 µM
COc1ccc(Cn2nc(-c3ccc(CO)o3)c3ccccc32)cc1,RBE,ATP luminescence,,1.12 µM
CCOC(=O)c1c(C)nc2ccc(-c3ccc(F)cc3F)cc2c1O,MDA-MB-468,MTT,48 h,8 µM
Cc1sc2c(c1C)C(c1ccc(Cl)cc1)=N[C@@H](CC(=O)NCCCCNC(=O)COc1cccc3c1C(=O)N(C1CCC(=O)NC1=O)C3=O)c1nnc(C)n1-2 (some centres unmarked),KATO III,CCK-8,72 h,> 10 µM
FC(F)(F)c1ccc(-c2nnc(-c3nn(Cc4ccc(Cl)cc4Cl)c4ccccc34)o2)cc1,human Fibroblast,,48 h,100 µM
Cc1nc2ccc(-c3cccc(F)c3)cc2c(O)c1C(=O)O,MDA-MB-468,MTT,48 h,≥ 100 µM
O=C(O)c1nn(Cc2ccc(Cl)cc2Cl)c2ccccc12,human Fibroblast,,48 h,259 µM
CNCc1ccc(-c2nn(Cc3ccccc3)c3ccccc23)o1,RBE,ATP luminescence,,21.4 µM
c1ccc(Cn2nc(-c3nc(-c4ccccc4)n[nH]3)c3ccccc32)cc1,human Fibroblast,,48 h,72.6 µM
OCc1ccc(-c2nn(Cc3cccc(Cl)c3)c3ccccc23)o1,RBE,ATP luminescence,,1.41 µM
Clc1ccc(Cn2nc(-c3nc(-c4ccccc4)no3)c3ccccc32)c(Cl)c1,human Fibroblast,,48 h,164 µM
COc1cccc2c1C(=O)c1c(O)c3c(c(O)c1C2=O)C[C@@](O)(C(=O)CO)C[C@@H]3O[C@H]1C[C@H](N)[C@H](O)[C@H](C)O1,SGC-7901,,96 h,0.256 µM
